Measured values taken from ChEMBL document CHEMBL1926565, “Synthesis, antiproliferative activities and telomerase inhibition evaluation of novel asymmetrical 1,2-disubstituted amidoanthraquinone derivatives” (Eur J Med Chem, 2012).
Activity calls are given as the source filed them. No cut-off for these calls is given here.

Legend:
EKVX = assay: Cytotoxicity against human EKVX cells assessed as cellular growth at 10 uM; type: functional
In short: (§1)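 Single-dose screen run by the NCI across its 60-human-tumour-cell-line panel; growth recorded for each cell line.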

SF-295 = assay: Cytotoxicity against human SF295 cells assessed as cellular growth at 10 uM; type: functional; in short: as §1
RXF 393 = assay: Cytotoxicity against human RXF393 cells assessed as cellular growth at 10 uM; type: functional; in short: as §1
MCF7 = assay: Cytotoxicity against human MCF7 cells assessed as cellular growth at 10 uM; type: functional; in short: as §1
K562 = assay: Cytotoxicity against human K562 cells assessed as cellular growth at 10 uM; type: functional; in short: as §1
M14 = assay: Cytotoxicity against human M14 cells assessed as cellular growth at 10 uM; type: functional; in short: as §1
SF-268 = assay: Cytotoxicity against human SF268 cells assessed as cellular growth at 10 uM; type: functional; in short: as §1
NCI-H522 = assay: Cytotoxicity against human NCI-H522 cells assessed as cellular growth at 10 uM; type: functional; in short: as §1
DU-145 = assay: Cytotoxicity against human DU145 cells assessed as cellular growth at 10 uM; type: functional; in short: as §1
[1] = biological target: Telomerase reverse transcriptase (Homo sapiens) (UniProt O14746); assay: Inhibition of telomerase activity in human H1299 cell free extract at 10 uM by modified TRAP assay
Telomerase reverse transcriptase (Homo sapiens), sequence (O14746 whole entry): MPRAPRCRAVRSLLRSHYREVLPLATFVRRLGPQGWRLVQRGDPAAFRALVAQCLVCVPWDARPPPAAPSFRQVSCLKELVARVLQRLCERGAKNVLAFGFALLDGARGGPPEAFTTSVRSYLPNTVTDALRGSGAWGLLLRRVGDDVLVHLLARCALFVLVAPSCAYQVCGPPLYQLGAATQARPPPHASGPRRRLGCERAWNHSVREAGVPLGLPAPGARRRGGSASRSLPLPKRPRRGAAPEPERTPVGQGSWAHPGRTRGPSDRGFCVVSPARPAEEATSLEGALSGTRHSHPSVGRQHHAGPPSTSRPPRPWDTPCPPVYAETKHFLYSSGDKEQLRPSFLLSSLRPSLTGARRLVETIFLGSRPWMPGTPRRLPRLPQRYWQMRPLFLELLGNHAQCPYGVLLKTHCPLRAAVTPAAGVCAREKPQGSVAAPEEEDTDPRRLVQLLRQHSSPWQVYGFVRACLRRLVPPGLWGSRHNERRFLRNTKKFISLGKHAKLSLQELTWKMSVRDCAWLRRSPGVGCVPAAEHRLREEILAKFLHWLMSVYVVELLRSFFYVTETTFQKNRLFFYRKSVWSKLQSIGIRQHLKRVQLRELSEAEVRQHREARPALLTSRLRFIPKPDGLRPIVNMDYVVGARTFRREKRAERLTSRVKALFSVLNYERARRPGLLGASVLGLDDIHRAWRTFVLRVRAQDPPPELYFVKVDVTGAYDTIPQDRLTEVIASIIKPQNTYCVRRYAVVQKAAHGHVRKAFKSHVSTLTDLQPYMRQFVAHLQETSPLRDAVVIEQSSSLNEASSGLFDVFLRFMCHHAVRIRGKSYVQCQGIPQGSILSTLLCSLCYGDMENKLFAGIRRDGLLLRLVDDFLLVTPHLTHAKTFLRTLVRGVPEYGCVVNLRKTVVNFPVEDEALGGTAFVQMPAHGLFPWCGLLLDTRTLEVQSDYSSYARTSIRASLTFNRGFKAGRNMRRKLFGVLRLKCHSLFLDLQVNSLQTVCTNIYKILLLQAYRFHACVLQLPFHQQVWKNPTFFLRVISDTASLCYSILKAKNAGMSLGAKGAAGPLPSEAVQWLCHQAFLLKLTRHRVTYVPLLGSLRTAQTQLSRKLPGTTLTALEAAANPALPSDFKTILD
In short: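 TRAP assay using total cell lysate from H1299 lung cancer cells as the telomerase source, with protein measured against BSA standards. Compounds tested at 10 µM. Controls were lysate without inhibitor (positive) and RNase A-treated extract without inhibitor (negative).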

[2] = biological target: Telomerase reverse transcriptase (Homo sapiens) (UniProt O14746); assay: Residual activity of human TERT in H1299 cells at 10 uM after 24 hrs by SEAP reporter gene assay
MDA-MB-468 = assay: Cytotoxicity against human MDA-MB-468 cells assessed as cellular growth at 10 uM; type: functional; in short: as §1
UO-31 = assay: Cytotoxicity against human UO31 cells assessed as cellular growth at 10 uM; type: functional
MOLT-4 = assay: Cytotoxicity against human MOLT4 cells assessed as cellular growth at 10 uM; type: functional; in short: as §1
OVCAR-8 = assay: Cytotoxicity against human OVCAR8 cells assessed as cellular growth at 10 uM; type: functional; in short: as §1
HOP-62 = assay: Cytotoxicity against human HOP62 cells assessed as cellular growth at 10 uM; type: functional; in short: as §1
NCI-H226 = assay: Cytotoxicity against human NCI-H226 cells assessed as cellular growth at 10 uM; type: functional; in short: as §1
UACC-257 = assay: Cytotoxicity against human UACC257 cells assessed as cellular growth at 10 uM; type: functional
A549 = assay: Cytotoxicity against human A549 cells assessed as cellular growth at 10 uM; type: functional; in short: as §1
[3] = biological target: Telomerase reverse transcriptase (Homo sapiens) (UniProt O14746); assay: Residual activity of human TERT in H1299 cells at 100 uM after 24 hrs by SEAP reporter gene assay
SW-620 = assay: Cytotoxicity against human SW620 cells assessed as cellular growth at 10 uM; type: functional
[4] = biological target: Telomerase reverse transcriptase (Homo sapiens) (UniProt O14746); assay: Residual activity of human TERT in H1299 cells at 1 uM after 24 hrs by SEAP reporter gene assay
SNB-75 = assay: Cytotoxicity against human SNB75 cells assessed as cellular growth at 10 uM; type: functional
PC-3 [5] = assay: Cytotoxicity against human PC3 cells after 48 hrs by SRB assay; type: functional, cell-based; details: PC-3, 48 h
In short: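 PC-3 cells grown in RPMI1640 with 10% FBS at 37 °C, 5% CO₂. Seeded in medium with 5% FBS; after 24 h, one plate fixed with 10% TCA as T₀. Compound or 0.1% DMSO vehicle added for 48 h, then TCA fixation and 0.4% SRB in 1% acetic acid. Dye solubilized in 10 mM Trizma base, absorbance read at 515 nm. IC50 is the concentration giving 50% reduction of the protein gain in controls.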

MDA-MB-231 = assay: Cytotoxicity against human MDA-MB-231 cells assessed as cellular growth at 10 uM; type: functional; in short: as §1
COLO 205 = assay: Cytotoxicity against human COLO205 cells assessed as cellular growth at 10 uM; type: functional; in short: as §1
CAKI-1 = assay: Cytotoxicity against human Caki1 cells assessed as cellular growth at 10 uM; type: functional; in short: as §1
NCI-H23 = assay: Cytotoxicity against human NCI-H23 cells assessed as cellular growth at 10 uM; type: functional; in short: as §1
SK-MEL-2 = assay: Cytotoxicity against human SK-MEL-2 cells assessed as cellular growth at 10 uM; type: functional; in short: as §1
NCI/ADR-RES = assay: Cytotoxicity against human NCI/ADR-RES cells assessed as cellular growth at 10 uM; type: functional; in short: as §1
U-251 = assay: Cytotoxicity against human U251 cells assessed as cellular growth at 10 uM; type: functional
HL-60(TB) = assay: Cytotoxicity against human HL-60(TB) cells assessed as cellular growth at 10 uM; type: functional; in short: as §1
PC-3 [6] = assay: Cytotoxicity against human PC3 cells assessed as cellular growth at 10 uM; type: functional; in short: as §1
[7] = Growth of human H1299 cells at 100 uM 48 hrs by MTT assay; details: NCI-H1299, 48 h
[8] = Growth of human H1299 cells at 10 uM after 48 hrs by MTT assay; details: NCI-H1299, 48 h
IGROV-1 = assay: Cytotoxicity against human IGROV1 cells assessed as cellular growth at 10 uM; type: functional; in short: as §1
CCRF-CEM = assay: Cytotoxicity against human CCRF-CEM cells assessed as cellular growth at 10 uM; type: functional; in short: as §1
SF-539 = assay: Cytotoxicity against human SF539 cells assessed as cellular growth at 10 uM; type: functional; in short: as §1
HT-29 = assay: Cytotoxicity against human HT-29 cells assessed as cellular growth at 10 uM; type: functional; in short: as §1
UACC-62 = assay: Cytotoxicity against human UACC62 cells assessed as cellular growth at 10 uM; type: functional
A498 = assay: Cytotoxicity against human A498 cells assessed as cellular growth at 10 uM; type: functional; in short: as §1
[9] = Growth of human H1299 cells at 1 uM after 48 hrs by MTT assay; details: NCI-H1299, 48 h
786-0 = assay: Cytotoxicity against human 786-0 cells assessed as cellular growth at 10 uM; type: functional; in short: as §1
SN12C = assay: Cytotoxicity against human SN12C cells assessed as cellular growth at 10 uM; type: functional
OVCAR-4 = assay: Cytotoxicity against human OVCAR4 cells assessed as cellular growth at 10 uM; type: functional; in short: as §1
Malme-3M = assay: Cytotoxicity against human MALME-3M cells assessed as cellular growth at 10 uM; type: functional; in short: as §1
BT-549 = assay: Cytotoxicity against human BT549 cells assessed as cellular growth at 10 uM; type: functional; in short: as §1
TK-10 = assay: Cytotoxicity against human TK10 cells assessed as cellular growth at 10 uM; type: functional

**Q.** For `Cc1ccc(C(=O)Nc2c(NC(=O)CN3CCN(C)CC3)ccc3c2C(=O)c2ccccc2C3=O)cc1`, which Activity (EKVX) is on record?
**A.** Its Activity is 78.07%.

**Q.** And the Activity (SF-295)?
**A.** The Activity was 89.86%.

**Q.** What about the Activity (RXF 393) of the same molecule?
**A.** Its Activity is 68.84%.

**Q.** And the Activity (MCF7)?
**A.** Its Activity is 31.79%.

**Q.** And the Activity (K562)?
**A.** Its Activity is -4.52%.

**Q.** And the Activity (M14)?
**A.** The Activity was -60.04%.

**Q.** What about the Activity (SF-268) of the same molecule?
**A.** The Activity was 59.11%.

**Q.** And the Activity (NCI-H522)?
**A.** The Activity was 88.21%.

**Q.** What about the Activity (DU-145) of the same molecule?
**A.** Its Activity is 82.12%.

**Q.** What about the inhibition [1] of the same molecule?
**A.** The inhibition was “inactive”.

**Q.** And the residual activity [2]?
**A.** The residual activity was 29%.

**Q.** And the Activity (MDA-MB-468)?
**A.** The Activity was 7.43%.

**Q.** What about the Activity (UO-31) of the same molecule?
**A.** Its Activity is 70.66%.

**Q.** And the Activity (MOLT-4)?
**A.** Its Activity is 26.04%.

**Q.** What about the Activity (OVCAR-8) of the same molecule?
**A.** The Activity was 46.43%.

**Q.** And the Activity (HOP-62)?
**A.** The Activity was 75.21%.

**Q.** And the Activity (NCI-H226)?
**A.** Its Activity is 93.87%.

**Q.** What about the Activity (UACC-257) of the same molecule?
**A.** Its Activity is -50.95%.

**Q.** What about the Activity (A549) of the same molecule?
**A.** The Activity was 83.89%.

**Q.** And the residual activity [3]?
**A.** The residual activity was 8%.

**Q.** And the Activity (SW-620)?
**A.** The Activity was 39.17%.

**Q.** What about the residual activity [4] of the same molecule?
**A.** The residual activity was 78%.

**Q.** What about the Activity (SNB-75) of the same molecule?
**A.** Its Activity is 82.17%.

**Q.** And the IC50 (PC-3 [5])?
**A.** The IC50 was 3.46 µM.

**Q.** What about the Activity (MDA-MB-231) of the same molecule?
**A.** The Activity was 37%.

**Q.** And the Activity (COLO 205)?
**A.** Its Activity is 2.29%.

**Q.** And the Activity (CAKI-1)?
**A.** Its Activity is 69.76%.

**Q.** What about the Activity (NCI-H23) of the same molecule?
**A.** The Activity was 89.52%.

**Q.** And the Activity (SK-MEL-2)?
**A.** Its Activity is 123.64%.

**Q.** What about the Activity (NCI/ADR-RES) of the same molecule?
**A.** The Activity was 66.74%.

**Q.** What about the Activity (U-251) of the same molecule?
**A.** Its Activity is 22.38%.

**Q.** And the Activity (HL-60(TB))?
**A.** The Activity was -8.54%.

**Q.** What about the Activity (PC-3 [6]) of the same molecule?
**A.** The Activity was 84.75%.

**Q.** And the growth, % of control at 100 µM [7]?
**A.** Its growth, % of control at 100 µM is 3%.

**Q.** What about the growth, % of control at 10 µM [8] of the same molecule?
**A.** Its growth, % of control at 10 µM is 13%.

**Q.** What about the Activity (IGROV-1) of the same molecule?
**A.** Its Activity is 112.2%.

**Q.** What about the Activity (CCRF-CEM) of the same molecule?
**A.** The Activity was 61.06%.

**Q.** And the Activity (SF-539)?
**A.** The Activity was 62.68%.

**Q.** What about the Activity (HT-29) of the same molecule?
**A.** The Activity was 3.69%.

**Q.** And the Activity (UACC-62)?
**A.** Its Activity is -20.65%.

**Q.** What about the Activity (A498) of the same molecule?
**A.** Its Activity is 67.36%.

**Q.** What about the growth, % of control at 1 µM [9] of the same molecule?
**A.** Its growth, % of control at 1 µM is 77%.

**Q.** What about the Activity (786-0) of the same molecule?
**A.** The Activity was 11.9%.

**Q.** What about the Activity (SN12C) of the same molecule?
**A.** Its Activity is 63.31%.

**Q.** What about the Activity (OVCAR-4) of the same molecule?
**A.** Its Activity is 57.11%.

**Q.** And the Activity (Malme-3M)?
**A.** The Activity was 10.84%.

**Q.** What about the Activity (BT-549) of the same molecule?
**A.** Its Activity is 91.88%.

**Q.** What about the Activity (TK-10) of the same molecule?
**A.** The Activity was 101.93%.
